Test results reported in ChEMBL document CHEMBL5325493, “Discovery of AD258 as a Sigma Receptor Ligand with Potent Antiallodynic Activity” (J Med Chem, 2023).
Active and inactive are the calls of the source. The rule behind the calls is not given here.

Tests used:
Mus musculus [1] = assay: Anti-allodynic activity against capsaicin-induced wild type CD1 mouse allodynia model assessed as reversal of capsaicin induced hypersensitivity by measuring latency value at 40 mg/kg, sc preincubated for 5 with […] followed by compound addition for 30 mins prior to capsaicin stimulation; format: functional, organism-based
In short: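 Female CD1 mice, 25–30 g, acclimated at least 1 week. Mechanical allodynia induced by intraplantar capsaicin; read-out is response latency to mechanical stimulation of the paw. Compound given s.c.; the S1R agonist PRE-084 (32 mg/kg, s.c.) was co-administered to test reversal. Values are mean ± SEM from 6–9 animals per group.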

Mus musculus [2] = assay: Anti-allodynic activity against capsaicin-induced d sc dosed wild type CD1 mouse allodynia model assessed as reversal of capsaicin induced hypersensitivity by measuring latency value preincubated for 30 mins followed by capsaicin addition (reference value: 13.51 +/- 1.93 sec); format: functional; settings: dose 10-40 mg/kg
Mus musculus [3] = assay: Anti-allodynic activity against capsaicin-induced wild type CD1 mouse allodynia model assessed as reversal of capsaicin induced hypersensitivity by measuring latency value at 10 mg/kg, sc preincubated for 5 with […] followed by compound addition for 30 mins prior to capsaicin stimulation; format: functional, organism-based
[4] = Cytotoxicity against HCE cells assessed as reduction in cell viability at 100 uM […] by MTT assay; format: toxicity, cell-based; settings: human
Mus musculus [5] = assay: Anti-allodynic activity against capsaicin-induced wild type CD1 mouse allodynia model assessed as reversal of capsaicin induced hypersensitivity by measuring latency value at 5 mg/kg, sc preincubated for 30 mins followed by capsaicin addition (reference value: 13.51 +/- 1.93 sec); format: functional, organism-based
[6] = Cytotoxicity against HCE cells assessed as reduction in cell viability at above 20 uM incubated for 1 hr by MTT assay; format: toxicity, cell-based; settings: human
In short: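 HCE cells in MEM with 10% FBS, grown to 80–90% confluence. Exposed to compounds in free medium for 20 h. MTT (5 mg/mL in PBS, 1:5 of medium volume) then added for 1 h; formazan dissolved in DMSO and read at 540 nm. Viability expressed as % of untreated cells; three independent experiments.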

[7] = target: Sigma non-opioid intracellular receptor 1 (Rattus norvegicus) (UniProt Q9R0C9); assay: Selectivity ratio of Ki for binding affinity to rat liver homogenate S1R incubated for 2 hrs in absence of phenytoin to Ki for binding affinity to rat liver homogenate S1R incubated for 2 hrs in presence of phenytoin; format: tissue-based
[8] = target: Sigma intracellular receptor 2 (Homo sapiens, UniProt Q5BJF2); assay: Binding affinity to S2R (unknown origin)
[9] = target: Sigma non-opioid intracellular receptor 1 (Homo sapiens, UniProt Q99720); assay: Binding affinity to S1R (unknown origin)
In short: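 Rat liver homogenates from male Sprague Dawley rats in 50 mM Tris pH 8. […] Incubated 120 min at 37 °C, then filtration and scintillation counting. Ki is the mean ± SD of at least two experiments in duplicate.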

[10] = Cytotoxicity against HCE cells at 50 to 100 uM […] by LDH assay; format: toxicity, cell-based; settings: human, 1.25 h, dose 50-100 µM
Mus musculus [11] = assay: Anti-allodynic activity against capsaicin-induced wild type CD1 mouse allodynia model assessed as reversal of capsaicin induced hypersensitivity by measuring latency value at 20 mg/kg, sc preincubated for 5 with […] followed by compound addition for 30 mins prior to capsaicin stimulation; format: functional, organism-based
[12] = Toxicity in wild type CD1 mouse assessed as effect on motor coordination at 60 mg/kg, sc measured upto 240 mins by rotarod test; format: organism-based; settings: in vivo, 4 h
In short: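 Female CD1 mice, 25–30 g. Latency to fall from the rotarod was recorded immediately before and several times after s.c. dosing, over 4 h; vehicle was DMSO 5% in saline. Mean ± SEM from 6–7 animals; 2-way repeated measures ANOVA followed by Student–Newman–Keuls test against time 0.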

[13] = target: Cannabinoid receptor 1 (Homo sapiens) (UniProt P21554); assay: Inhibition of CB1 (unknown origin) at 1 uM relative to control
In short: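 Membranes from rat Chem-1 cells expressing human recombinant CB1, 5 µg per sample, in modified HEPES pH 7.4. […] Nonspecific binding with 10 µM CP 55,940. Compound tested at 1 µM; filtration and counting of specifically bound radioligand.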

Mus musculus [14] = assay: Anti-allodynic activity against capsaicin-induced wild type CD1 mouse allodynia model assessed as reversal of capsaicin induced hypersensitivity by measuring latency value at 1.25 mg/kg, sc preincubated for 5 with […] followed by compound addition for 30 mins prior to capsaicin stimulation; format: functional, organism-based
[15] = target: Delta-type opioid receptor (Homo sapiens) (UniProt P41143); assay: Inhibition of DOR (unknown origin) at 1 uM relative to control
[16] = target: Kappa-type opioid receptor (Homo sapiens) (UniProt P41145); assay: Inhibition of KOR (unknown origin) at 1 uM relative to control
In short: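 Nonspecific binding defined with 10 µM naloxone. Filtration through PEI-presoaked filters, then scintillation counting.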

[17] = Toxicity in wild type CD1 mouse assessed as effect on motor coordination at 1.25 mg/kg, sc measured upto 240 mins by rotarod test; format: organism-based; settings: in vivo, time < 240 hrs
In short: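 Female CD1 mice on rotarod; latency to fall recorded immediately before and at several times over 4 h after s.c. dosing. Vehicle was 5% DMSO in saline; pregabalin 60 mg/kg s.c. served as the motor-deficit control. Mean ± SEM from 6–7 animals, analysed by 2-way repeated-measures ANOVA with Student–Newman–Keuls test.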

[18] = target: Mu-type opioid receptor (Homo sapiens) (UniProt P35372); assay: Inhibition of MOR (unknown origin) at 1 uM relative to control
[19] = target: Cannabinoid receptor 2 (Homo sapiens) (UniProt P34972); assay: Inhibition of CB2 (unknown origin) at 1 uM relative to control
In short: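 Membranes from CHO-K1 cells expressing human CB2, 30 µg per sample, in modified HEPES pH 7.0. […] Nonspecific binding with 10 µM R(+)-WIN-55,212-2. Compound tested at 1 µM; bound radioligand counted after filtration.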

Mus musculus [20] = assay: Anti-allodynic activity against capsaicin-induced wild type CD1 mouse allodynia model assessed as reversal of capsaicin induced hypersensitivity by measuring latency value at 0.6 to 1.25 mg/kg, sc preincubated for 30 mins followed by capsaicin addition (reference value: 13.51 +/- 1.93 sec); format: functional, organism-based; settings: dose 0.6-1.25 mg/kg
[21] = target: Sigma non-opioid intracellular receptor 1 (Rattus norvegicus, UniProt Q9R0C9); assay: Displacement of [3H]-(+)-pentazocine from rat liver homogenate S1R incubated for 120 mins by liquid scintillation counting method; format: tissue-based
Sigma non-opioid intracellular receptor 1 (Rattus norvegicus, UniProt Q9R0C9), sequence (Q9R0C9 whole entry): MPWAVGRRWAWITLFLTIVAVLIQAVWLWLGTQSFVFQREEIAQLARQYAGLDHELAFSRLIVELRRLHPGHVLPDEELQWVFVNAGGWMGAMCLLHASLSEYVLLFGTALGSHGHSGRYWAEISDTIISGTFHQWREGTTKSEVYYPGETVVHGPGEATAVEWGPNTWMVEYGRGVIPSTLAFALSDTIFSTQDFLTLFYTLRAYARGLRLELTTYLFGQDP

Sigma non-opioid intracellular receptor 1 (Homo sapiens, UniProt Q99720), sequence (Q99720 whole entry): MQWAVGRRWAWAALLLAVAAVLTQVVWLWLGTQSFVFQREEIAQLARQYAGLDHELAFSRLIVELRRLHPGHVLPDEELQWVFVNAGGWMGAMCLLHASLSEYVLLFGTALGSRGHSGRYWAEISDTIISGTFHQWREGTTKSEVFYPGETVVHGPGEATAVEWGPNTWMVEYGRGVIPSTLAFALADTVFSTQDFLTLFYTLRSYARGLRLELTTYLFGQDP
Sigma intracellular receptor 2, sequence (Q5BJF2 whole entry): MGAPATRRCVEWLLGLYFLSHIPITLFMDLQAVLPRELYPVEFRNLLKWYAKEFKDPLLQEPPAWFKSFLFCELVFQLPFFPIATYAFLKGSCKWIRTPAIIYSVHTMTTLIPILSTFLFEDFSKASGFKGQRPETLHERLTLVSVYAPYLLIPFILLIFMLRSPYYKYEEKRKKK
Mu-type opioid receptor (Homo sapiens), sequence (P35372 whole entry): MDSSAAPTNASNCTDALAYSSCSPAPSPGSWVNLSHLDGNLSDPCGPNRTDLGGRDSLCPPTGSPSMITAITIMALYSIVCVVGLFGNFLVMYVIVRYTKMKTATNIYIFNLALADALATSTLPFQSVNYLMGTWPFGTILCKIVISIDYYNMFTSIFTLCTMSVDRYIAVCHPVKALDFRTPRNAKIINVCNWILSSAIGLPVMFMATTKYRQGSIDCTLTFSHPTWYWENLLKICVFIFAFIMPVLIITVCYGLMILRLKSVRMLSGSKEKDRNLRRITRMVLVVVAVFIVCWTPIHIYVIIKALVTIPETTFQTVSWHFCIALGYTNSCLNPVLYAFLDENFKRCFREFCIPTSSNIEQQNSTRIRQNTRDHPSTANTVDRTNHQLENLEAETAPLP
Delta-type opioid receptor (Homo sapiens), sequence (P41143 whole entry): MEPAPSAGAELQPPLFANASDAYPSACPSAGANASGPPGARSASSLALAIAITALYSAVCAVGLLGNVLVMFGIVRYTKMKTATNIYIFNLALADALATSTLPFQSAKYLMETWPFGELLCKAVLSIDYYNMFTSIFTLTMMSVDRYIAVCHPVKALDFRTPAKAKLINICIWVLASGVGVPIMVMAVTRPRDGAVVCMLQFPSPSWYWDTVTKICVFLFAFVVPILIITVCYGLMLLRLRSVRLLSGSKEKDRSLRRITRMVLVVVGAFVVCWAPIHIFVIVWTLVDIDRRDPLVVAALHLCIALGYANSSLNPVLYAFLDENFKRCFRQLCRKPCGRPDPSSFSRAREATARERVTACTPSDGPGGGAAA
Sigma non-opioid intracellular receptor 1 (Rattus norvegicus), sequence (Q9R0C9 whole entry): as the sequence (Q9R0C9 whole entry) above
Cannabinoid receptor 2 (Homo sapiens), sequence (P34972 whole entry): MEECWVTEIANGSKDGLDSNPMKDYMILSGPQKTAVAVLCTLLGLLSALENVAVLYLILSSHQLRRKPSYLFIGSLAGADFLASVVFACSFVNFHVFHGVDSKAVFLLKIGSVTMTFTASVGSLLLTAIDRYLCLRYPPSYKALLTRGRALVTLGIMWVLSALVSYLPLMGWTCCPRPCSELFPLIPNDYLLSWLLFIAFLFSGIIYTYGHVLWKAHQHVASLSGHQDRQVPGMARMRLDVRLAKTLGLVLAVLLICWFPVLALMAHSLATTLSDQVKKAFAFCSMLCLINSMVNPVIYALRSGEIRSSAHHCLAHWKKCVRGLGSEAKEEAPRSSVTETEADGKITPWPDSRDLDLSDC
Cannabinoid receptor 1 (Homo sapiens), sequence (P21554 whole entry): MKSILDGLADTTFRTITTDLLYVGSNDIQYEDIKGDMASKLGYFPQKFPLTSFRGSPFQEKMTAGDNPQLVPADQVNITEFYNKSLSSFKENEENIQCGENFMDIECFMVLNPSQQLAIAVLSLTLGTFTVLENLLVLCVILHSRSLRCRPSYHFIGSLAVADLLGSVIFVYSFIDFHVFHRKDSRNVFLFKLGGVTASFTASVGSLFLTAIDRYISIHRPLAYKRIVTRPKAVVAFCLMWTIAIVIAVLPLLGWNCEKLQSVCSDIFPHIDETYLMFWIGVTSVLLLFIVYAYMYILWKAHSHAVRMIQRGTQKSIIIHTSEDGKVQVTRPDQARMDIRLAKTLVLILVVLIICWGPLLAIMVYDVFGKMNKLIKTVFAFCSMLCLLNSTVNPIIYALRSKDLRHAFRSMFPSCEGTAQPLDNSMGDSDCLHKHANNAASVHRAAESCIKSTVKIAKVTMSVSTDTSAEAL
Kappa-type opioid receptor (Homo sapiens), sequence (P41145 whole entry): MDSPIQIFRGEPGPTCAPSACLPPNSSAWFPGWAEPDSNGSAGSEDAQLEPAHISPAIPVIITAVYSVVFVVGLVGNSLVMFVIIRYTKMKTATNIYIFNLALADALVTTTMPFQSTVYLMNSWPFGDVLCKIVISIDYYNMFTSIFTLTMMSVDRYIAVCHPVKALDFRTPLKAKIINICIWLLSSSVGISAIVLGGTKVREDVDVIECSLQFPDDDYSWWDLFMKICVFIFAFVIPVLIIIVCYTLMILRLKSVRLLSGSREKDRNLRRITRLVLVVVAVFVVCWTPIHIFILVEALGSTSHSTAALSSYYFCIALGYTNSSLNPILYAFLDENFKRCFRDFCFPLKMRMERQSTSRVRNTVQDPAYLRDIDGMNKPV

In the case of `O=C(Cc1ccc(Cl)c(Cl)c1)N1CCC2(CCN(CCc3ccccc3)C2)C1` (stereo not given), the Activity (Mus musculus [1]) is reported as “inactive”, the Activity (Mus musculus [2]) is reported as “Dose-Dependent Effect” and the Activity (Mus musculus [2]; 0.5 h, at 10 to 40 mg/kg) is reported as 100%.

In the case of `O=[N+]([O-])c1ccc(N2CCC3(CCN(CCc4ccccc4)C3)C2)cc1` (stereo not given), the Activity (Mus musculus [3]) is reported as “inactive”, the Activity [4] is reported as 50% and the Activity (Mus musculus [5]) is reported as “Active”. For the same compound, the Activity (Mus musculus [2]) was “Dose-Dependent Effect” and the Activity (Mus musculus [2]; 0.5 h, at 10 to 40 mg/kg) was 100%.

With `Cl.O=C(OCCN1CCOCC1)C1(c2ccccc2)CCCCC1` the Activity [6] was “Toxic”.

With `C=CCN1CC[C@@]2(C)C[C@@H]1Cc1ccc(O)cc12` the Ratio Ki [7] was 5.8.

In the case of `c1ccc(CN2CCC3(CC2)OCC(c2ccccc2)CO3)cc1`, the Ki [8] is reported as 813 nM and the Ki [9] is reported as 0.013 nM.

In the case of `c1ccc(CCN2CCC3(CCN(c4ccccc4)C3)C2)cc1` (stereo not given), the Activity [6] is reported as “Toxic”, the Activity [10] is reported as “Toxic” and the Activity (Mus musculus [11]) is reported as “inactive”. For the same compound, the Activity [4] was “Toxic” and the Activity (Mus musculus [2]) was “Dose-Dependent Effect”.

With `CC(C)C[C@H](CN)CC(=O)O` [PREGABALIN] the Activity [12] was “Toxic”.

In the case of `c1ccc(CCN2CCC3(CCN(CCc4ccccc4)C3)C2)cc1`, the Activity [6] is reported as “Toxic”, the Activity [10] is reported as “Toxic” and the Activity (Mus musculus [11]) is reported as “inactive”. For the same compound, the Activity [4] was “Toxic” and the Activity (Mus musculus [2]) was “Dose-Dependent Effect”.

With `CN1CCN(CCc2ccc(Cl)c(Cl)c2)CC1` the Activity (Mus musculus [1]) was “inactive”.

`c1ccc(CN2CCC3(CCc4ccccc4S3)CC2)cc1` showed a Ki [8] of 6.4 nM and a Ki [9] of 9.2 nM.

In the case of `COC1Cc2ccccc2C2(CCC(N(C)CC3CCCCC3)CC2)O1` (stereo not given), the Ki [8] is reported as 12 nM and the Ki [9] is reported as 1.9 nM.

In the case of `N#Cc1ccc(N2CCC3(CCN(CCc4ccccc4)C3)C2)cc1` (stereo not given), the inhibition [13] is reported as less than 50%, the Activity [10] is reported as “Toxic” and the Activity (Mus musculus [14]) is reported as “inactive”. For the same compound, the inhibition [15] was less than 50%, the inhibition [16] was less than 50% and the Activity (Mus musculus [2]) was “Dose-Dependent Effect”. The Activity (Mus musculus [2]; 0.5 h, at 10 to 40 mg/kg) was 100%, the Activity [17] was “Non-Toxic” and the inhibition [18] was less than 50%. For the same compound, the inhibition [19] was less than 50% and the Activity (Mus musculus [20]) was “Active”.

In the case of `c1ccc2c(c1)Nc1ccccc1S2` [PHENOTHIAZINE], the Ki [21] is reported as 4.3 nM.
